# In ChEMBL document CHEMBL1156715, “Synthesis of new 3-pyridinecarboxylates of potential vasodilation properties” (Eur J Med Chem, 2008):
# pIC50: −log10 of the molar value.
# Test system: Aorta
# Assay: Vasodilation activity in Wistar rat thoracic aorta assessed as reduction of norepinephrine hydrochloride-induced contracture after 2 hrs
# Format: functional, tissue-based
# Method in brief: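 Endothelium-denuded aortic preparations (functional endothelium removed, confirmed by <10% acetylcholine relaxation of pre-contracted aorta) equilibrated 2 h under 2 g resting tension. Contraction to norepinephrine hydrochloride (3 × 10^-7 to 3 × 10^-3 M) recorded isometrically before and after increasing test concentrations. DMSO stock 50 mg/ml; DMSO-only controls. IC50 = concentration giving 50% reduction of maximal norepinephrine contracture.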
row,SMILES,pIC50
1,CCOC(=O)c1c(-c2ccc(F)cc2)cc(-c2ccccc2)nc1Nc1ccc(OC)cc1,3.60
2,CCOC(=O)c1c(-c2ccc(C)cc2)cc(-c2ccccc2)nc1N,3.49
3,CCOC(=O)c1c(-c2ccc(F)cc2)cc(-c2ccccc2)nc1N1CCCCC1,3.46
4,CCOC(=O)c1c(-c2ccc(C)cc2)cc(-c2ccccc2)nc1N1CCCCC1,3.76
5,CCOC(=O)c1c(-c2ccc(F)cc2)cc(-c2ccccc2)nc1Nc1ccccc1,3.44
6,CCOC(=O)c1c(-c2ccc(C)cc2)cc(-c2ccccc2)nc1N1CCN(c2nc(-c3ccccc3)cc(-c3ccc(C)cc3)c2C(=O)OCC)CC1,3.64

# Further compounds by rising pIC50, results first:
row,pIC50,SMILES
1,3.15,CCOC(=O)c1c(-c2ccc(F)cc2)cc(-c2ccccc2)nc1Nc1ccc(Cl)cc1
2,3.47,CCOC(=O)c1c(-c2ccc(C)cc2)cc(-c2ccccc2)nc1N1CCOCC1
3,3.47,CCOC(=O)c1c(-c2ccc(F)cc2)cc(-c2ccccc2)nc1N
4,3.58,CCOC(=O)c1c(-c2ccc(C)cc2)cc(-c2ccccc2)nc1Nc1ccc(Cl)cc1
5,3.63,CCOC(=O)c1c(-c2ccc(C)cc2)cc(-c2ccccc2)nc1Nc1ccc(OC)cc1
6,3.84,CCOC(=O)c1c(-c2ccc(F)cc2)cc(-c2ccccc2)nc1N1CCOCC1
